Measurements reported in ChEMBL document CHEMBL5053555, “Design, Synthesis, and Evaluation of Potent, Selective, and Bioavailable AKT Kinase Degraders” (J Med Chem, 2021).
One block for each compound: values may come before it. The source made the active and inactive calls. The calls are words filed in the database; no cut-off is given here.

Assays:
[1] = target: T1, von Hippel-Lindau disease tumor suppressor/AKT (Homo sapiens) (UniProt P31751+Q9Y243+P31749+P40337); test: Protac activity at VHL/AKT in human PC-3 cells assessed as reduction in total AKT level at 1 uM after 24 hrs by Western blot analysis; assay type: cell-based
Procedure, shortened: (§1)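 PC3 cells were exposed to compound at 1 μM for 24 h, with GSK690693 as reference inhibitor. Lysates were immunoblotted for total AKT, P-AKT S473, P-PRAS40 T246 and P-S6 S240/244, with β-actin as loading control. Detection was by HRP chemiluminescence on film.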

[2] = target: T1, von Hippel-Lindau disease tumor suppressor/AKT (Homo sapiens); test: Protac activity at VHL/AKT in human PC-3 cells assessed as reduction in phosphorylated AKT level at 1 uM after 24 hrs by Western blot analysis; assay type: cell-based; procedure, shortened: as §1
[3] = target: T2, Protein cereblon/AKT (Homo sapiens) (UniProt P31751+Q9Y243+P31749+Q96SW2); test: Protac activity at CRBN/AKT in human PC-3 cells assessed as reduction in total AKT level at 1 uM after 24 hrs by Western blot analysis; assay type: cell-based; procedure, shortened: as §1
[4] = target: T2, Protein cereblon/AKT (Homo sapiens); test: Protac activity at CRBN/AKT in human PC-3 cells assessed as reduction in phosphorylated AKT level at 1 uM after 24 hrs by Western blot analysis; assay type: cell-based; procedure, shortened: as §1
[5] = tested on: BT-474; test: Inhibition of colony formation in human BT-474 cells at 0.1 to 10 uM after 14 days by crystal violet staining based assay; assay type: functional, cell-based; details: dose 0.1-10 µM, time 14.0 day
Procedure, shortened: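 BT474 cells were cultured 14 days with compound, and medium plus compound was replenished every 2 days. Viable cells were stained with 0.5% crystal violet and quantified.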

[6] = tested on: PC-3; test: Antiproliferative activity against human PC-3 cells assessed as growth inhibition incubated for 5 days by IncuCyte live-cell imaging analysis; assay type: functional; details: PC-3, 120 h, time 5 day
[7] = tested on: Mus musculus; test: Toxicity in Swiss albino mouse assessed as tolerability at 50 mg/kg, ip measured upto 8 hrs by LC-MS/MS method; assay type: organism-based; details: in vivo
[8] = tested on: MDA-MB-468; test: Antiproliferative activity against human MDA-MB-468 cells assessed as growth inhibition incubated for 5 days by IncuCyte live-cell imaging analysis; assay type: functional; details: MDA-MB-468, 120 h, time 5 day
[9] = tested on: BT-474; test: Antiproliferative activity against human BT-474 cells assessed as growth inhibition incubated for 5 days by IncuCyte live-cell imaging analysis; assay type: functional; details: BT-474, 120 h, time 5 day
[10] = mouse, in vivo, ip, 50 mg/kg, 2 h
[11] = tested on: MDA-MB-468; test: Induction of apoptosis in human MDA-MB-468 cells at 2.5 uM measured upto 120 hrs by IncuCyte live-cell automated imaging analysis; assay type: functional
Procedure, shortened: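 MDA-MB-468 cells (1–3 × 10³/well, triplicate wells) grown with compound in DMEM/10% FBS at 37 °C, 5% CO₂. DRAQ7 at 1.5 μM was added to the medium, and apoptotic red-fluorescent counts were imaged on an IncuCyte over 5 days.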

[12] = target: T2, Protein cereblon/AKT (Homo sapiens); test: Protac activity at CRBN/AKT in human PC-3 cells assessed as reduction in S6 phosphorylation at 1 uM after 24 hrs by Western blot analysis; assay type: cell-based; procedure, shortened: as §1
[13] = target: T2, Protein cereblon/AKT (Homo sapiens); test: Protac activity at CRBN/AKT in human PC-3 cells assessed as reduction in PRAS40 phosphorylation at 1 uM after 24 hrs by Western blot analysis; assay type: cell-based; procedure, shortened: as §1
[14] = in vivo; details: Swiss albino, mouse, ip, 50 mg/kg
[15] = in vivo; details: Swiss albino, mouse, ip, 50 mg/kg; remark: listed apart in the source
[16] = target: T1, von Hippel-Lindau disease tumor suppressor/AKT (Homo sapiens); test: Protac activity at VHL/AKT in human PC-3 cells assessed as reduction in PRAS40 phosphorylation at 1 uM after 24 hrs by Western blot analysis; assay type: cell-based; procedure, shortened: as §1
[17] = target: T1, von Hippel-Lindau disease tumor suppressor/AKT (Homo sapiens); test: Protac activity at VHL/AKT in human PC-3 cells assessed as reduction in S6 phosphorylation at 1 uM after 24 hrs by Western blot analysis; assay type: cell-based; procedure, shortened: as §1
[18] = target: T1, von Hippel-Lindau disease tumor suppressor/AKT (Homo sapiens); test: Protac activity at VHL/AKT in human BT-474 cells assessed as reduction in phosphorylated AKT level at 5 to 10 uM after 24 hrs by Western blot analysis; assay type: cell-based; details: dose 5-10 µM
Procedure, shortened: (§2)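 BT474 cells were treated 24 h with compound and lysed in IP lysis buffer (Tris pH 7.5, Triton X-100, phosphatase and protease inhibitors). Lysates were normalised by BCA and run on 4–12% Bis–Tris gels with PVDF wet transfer. Blots were probed for total AKT, P-AKT S473, P-PRAS40 T246 and P-S6 S240/244, with β-actin loading control and HRP chemiluminescence.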

[19] = target: T1, von Hippel-Lindau disease tumor suppressor/AKT (Homo sapiens); test: Protac activity at VHL/AKT in human BT-474 cells assessed as reduction in total AKT level at 5 to 10 uM after 24 hrs by Western blot analysis; assay type: cell-based; details: dose 5-10 µM; procedure, shortened: as §2
[20] = target: T1, von Hippel-Lindau disease tumor suppressor/AKT (Homo sapiens); test: Protac activity at VHL/AKT in human BT-474 cells assessed as reduction in total AKT level after 24 hrs by Western blot analysis; assay type: cell-based; details: dose 1-10 µM; procedure, shortened: as §2
[21] = target: T2, Protein cereblon/AKT (Homo sapiens); test: Protac activity at CRBN/AKT in human BT-474 cells assessed as reduction in PRAS40 phosphorylation at 1 uM after 24 hrs by Western blot analysis; assay type: cell-based; procedure, shortened: as §2

SMILES: CCn1c(-c2nonc2N)nc2c(C#CC(C)(C)O)ncc(OCCCNCCCC(=O)NCCOCCOCC(=O)N[C@H](C(=O)N3C[C@H](O)C[C@H]3C(=O)NCc3ccc(-c4scnc4C)cc3)C(C)(C)C)c21
Activity [1]: inactive | Activity [2]: inactive

SMILES: CCn1c(-c2nonc2N)nc2c(C#CC(C)(C)O)ncc(OCCCNCCCC(=O)NCCOCCOCCC(=O)N[C@H](C(=O)N3C[C@H](O)C[C@H]3C(=O)NCc3ccc(-c4scnc4C)cc3)C(C)(C)C)c21
Activity [1]: inactive | Activity [2]: inactive

SMILES: C[C@@H]1C[C@@H](O)c2ncnc(N3CCN(C(=O)[C@H](CNCCC(=O)NCCCCCCCCNc4cccc5c4C(=O)N(C4CCC(=O)NC4=O)C5=O)c4ccc(Cl)cc4)CC3)c21 (stereo partly specified)
inhibition [5]: Active | GI50 [6]: 7.4 µM | Activity [7]: Non-Toxic | GI50 [8]: 5.7 µM | GI50 [9]: 0.7 µM | Cmax [10]: 1400 nM | Activity [11]: < 3%

SMILES: CCn1c(-c2nonc2N)nc2c(C#CC(C)(C)O)ncc(OCCCNCCCC(=O)NCCOCCOCCOCCOCCC(=O)N[C@H](C(=O)N3C[C@H](O)C[C@H]3C(=O)NCc3ccc(-c4scnc4C)cc3)C(C)(C)C)c21
Activity [1]: inactive | Activity [2]: inactive

SMILES: Cc1ncsc1-c1ccc([C@H](C)NC(=O)[C@@H]2C[C@@H](O)CN2C(=O)[C@@H](NC(=O)CCCCCCCCCCC(=O)NCCNC[C@@H](C(=O)N2CCN(c3ncnc4c3[C@H](C)C[C@H]4O)CC2)c2ccc(Cl)cc2)C(C)(C)C)cc1
GI50 [6]: 9.2 µM | Cmax at 8 h [14]: 3000 nM | Cmax at 2 h [15]: 3500 nM | Activity [7]: Non-Toxic | GI50 [8]: 3.8 µM | GI50 [9]: 1.3 µM | Activity [11]: < 3%

SMILES: CC(C)NC[C@@H](C(=O)N1CCN(c2ncnc3c2[C@H](C)C[C@H]3O)CC1)c1ccc(Cl)cc1 [IPATASERTIB]
GI50 [6]: 7.6 µM | GI50 [8]: 3.7 µM

SMILES: CCn1c(-c2nonc2N)nc2c(C#CC(C)(C)O)ncc(OCCCNCCCC(=O)NCCOCC(=O)N[C@H](C(=O)N3C[C@H](O)C[C@H]3C(=O)NCc3ccc(-c4scnc4C)cc3)C(C)(C)C)c21
Activity [1]: inactive | Activity [2]: inactive

SMILES: Cc1ncsc1-c1ccc([C@H](C)NC(=O)[C@H]2C[C@H](O)CN2C(=O)[C@@H](NC(=O)CCCCCCCCCCC(=O)NCCNC[C@@H](C(=O)N2CCN(c3ncnc4c3[C@H](C)C[C@H]4O)CC2)c2ccc(Cl)cc2)C(C)(C)C)cc1
GI50 [9]: 3.1 µM

SMILES: Cc1ncsc1-c1ccc(CNC(=O)[C@@H]2C[C@@H](O)CN2C(=O)[C@@H](NC(=O)COCCNC(=O)CCNC[C@@H](C(=O)N2CCN(c3ncnc4c3[C@H](C)C[C@H]4O)CC2)c2ccc(Cl)cc2)C(C)(C)C)cc1
Activity [18]: Active | Activity [19]: Active

SMILES: CCn1c(-c2nonc2N)nc2c(C#CC(C)(C)O)ncc(OCCCNCCCC(=O)NCCOCCOCCOCCOCCOCCC(=O)N[C@H](C(=O)N3C[C@H](O)C[C@H]3C(=O)NCc3ccc(-c4scnc4C)cc3)C(C)(C)C)c21
Activity [1]: inactive | Activity [2]: inactive

SMILES: C[C@@H]1C[C@@H](O)c2ncnc(N3CCN(C(=O)[C@H](CNCCC(=O)NCCCCCCCCNc4cccc5c4C(=O)N(C4CCC(=O)N(C)C4=O)C5=O)c4ccc(Cl)cc4)CC3)c21 (stereo partly specified)
GI50 [9]: 3.3 µM

SMILES: CCn1c(-c2nonc2N)nc2c(C#CC(C)(C)O)ncc(OCCCNCCCC(=O)NCCOCCOCCOCCC(=O)N[C@H](C(=O)N3C[C@H](O)C[C@H]3C(=O)NCc3ccc(-c4scnc4C)cc3)C(C)(C)C)c21
Activity [1]: inactive | Activity [2]: inactive

SMILES: CCn1c(-c2nonc2N)nc2c(C#CC(C)(C)O)ncc(OCCCNCCCC(=O)NCCOCCOCCOCC(=O)N[C@H](C(=O)N3C[C@H](O)C[C@H]3C(=O)NCc3ccc(-c4scnc4C)cc3)C(C)(C)C)c21
Activity [1]: inactive | Activity [2]: inactive

SMILES: Cc1ncsc1-c1ccc(CNC(=O)[C@@H]2C[C@@H](O)CN2C(=O)[C@@H](NC(=O)CCCCNC(=O)CCNC[C@@H](C(=O)N2CCN(c3ncnc4c3[C@H](C)C[C@H]4O)CC2)c2ccc(Cl)cc2)C(C)(C)C)cc1
Activity [20]: Dose-dependent effect

SMILES: C[C@@H]1C[C@@H](O)c2ncnc(N3CCN(C(=O)[C@H](CNCCNC(=O)CCCCCCCCNc4cccc5c4C(=O)N(C4CCC(=O)NC4=O)C5=O)c4ccc(Cl)cc4)CC3)c21 (stereo partly specified)
Activity [21]: Active

Now from value to compound:

Activity [3]: Active | Activity [4]: Active
SMILES: CCn1c(-c2nonc2N)nc2c(C#CC(C)(C)O)ncc(OCCCNCCCC(=O)NCCOCCNc3cccc4c3C(=O)N(C3CCC(=O)NC3=O)C4=O)c21 (stereo unspecified)

Activity [3]: Active | Activity [4]: Active | Activity [12]: Active | Activity [13]: inactive
SMILES: CCn1c(-c2nonc2N)nc2c(C#CC(C)(C)O)ncc(OCCCNCCCC(=O)NCCCCCCCCNc3cccc4c3C(=O)N(C3CCC(=O)NC3=O)C4=O)c21 (stereo unspecified)

Activity [3]: Active | Activity [4]: Active
SMILES: CCn1c(-c2nonc2N)nc2c(C#CC(C)(C)O)ncc(OCCCNCCCC(=O)NCCOCCOCCOCCOCCOCCNc3cccc4c3C(=O)N(C3CCC(=O)NC3=O)C4=O)c21 (stereo unspecified)

Activity [3]: Active | Activity [4]: Active
SMILES: CCn1c(-c2nonc2N)nc2c(C#CC(C)(C)O)ncc(OCCCNCCCC(=O)NCCOCCOCCNc3cccc4c3C(=O)N(C3CCC(=O)NC3=O)C4=O)c21 (stereo unspecified)

Activity [16]: inactive | Activity [1]: Active | Activity [2]: Active | Activity [17]: Active
SMILES: CCn1c(-c2nonc2N)nc2c(C#CC(C)(C)O)ncc(OCCCNCCCC(=O)NCCCCCCCCCCC(=O)N[C@H](C(=O)N3C[C@H](O)C[C@H]3C(=O)NCc3ccc(-c4scnc4C)cc3)C(C)(C)C)c21

Activity [3]: Active | Activity [4]: Active
SMILES: CCn1c(-c2nonc2N)nc2c(C#CC(C)(C)O)ncc(OCCCNCCCC(=O)NCCOCCOCCOCCOCCNc3cccc4c3C(=O)N(C3CCC(=O)NC3=O)C4=O)c21 (stereo unspecified)

Activity [1]: inactive | Activity [2]: inactive
SMILES: CCn1c(-c2nonc2N)nc2c(C#CC(C)(C)O)ncc(OCCCNCCCC(=O)NCCOCCC(=O)N[C@H](C(=O)N3C[C@H](O)C[C@H]3C(=O)NCc3ccc(-c4scnc4C)cc3)C(C)(C)C)c21

Activity [3]: Active | Activity [4]: Active
SMILES: CCn1c(-c2nonc2N)nc2c(C#CC(C)(C)O)ncc(OCCCNCCCC(=O)NCCOCCOCCOCCNc3cccc4c3C(=O)N(C3CCC(=O)NC3=O)C4=O)c21 (stereo unspecified)
